# Measurements published in ChEMBL document CHEMBL4406794, “N-(7-Cyano-6-(4-fluoro-3-(2-(3-(trifluoromethyl)phenyl)acetamido)phenoxy)benzo[d]thiazol-2-yl)cyclopropanecarboxamide (TAK-632) Analogues as Novel Necroptosis Inhibitors by Targeting Receptor-Interacting Protein Kinase 3 (RIPK3): Synthesis, Structure-Activity Relationships, and in Vivo Efficacy” (J Med Chem, 2019).
# The source made the active and inactive calls. The calls are words filed in the database; no cut-off is given here.
# Assays:
# [1] = Toxicity in Sprague-Dawley rat at 1 mg/kg, iv or 5 mg/kg, po; type: organism-based; conditions: in vivo
# Mus musculus [2] = test: (§1) Protection against TNFalpha/Z-VAD-fmk-induced C57BL/6J mouse model of systemic inflammatory response syndrome at 25 mg/kg, po administered via gavage 2 hrs prior to Z-VAD-fmk addition for 15 mins followed by TNFalpha stimulation for 1 hr and subsequent Z-VAD-fmk addition meaured up to 50 hrs post TNFalpha stimulation relative to control; type: functional
# Procedure, shortened: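 Overnight-fasted C57BL/6 female mice, n=10 per group. Test compound was given by oral gavage 2 h before mTNF-α. z-VAD-fmk (180 µg) was injected ip, then 15 min later mTNF-α in endotoxin-free PBS was injected iv (400 µg/kg). A second z-VAD-fmk dose (70 µg) was given ip 1 h after TNF. Body temperature and survival were followed against vehicle. One-way ANOVA was used.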
# [3] = Clearance in Sprague-Dawley rat at 1 mg/kg, iv by LC-tandem mass spectrometry analysis; type: ADME, organism-based; conditions: in vivo
# Procedure, shortened: (§2)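 Male Sprague-Dawley rats dosed once i.v. at 1 mg/kg or intragastrically at 5 mg/kg. Compound dissolved in 5% DMSO, 10% Tween 80, 75% physiological saline at 0.2 and 1 mg/mL. Blood taken at several time points, plasma spun at 4 °C, stored at -80 °C, assayed by LC/MS/MS. Parameters from individual animals by noncompartmental analysis.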
# HT-29 [4] = test: Effect on TNFalpha/cycloheximide-induced apoptosis in human HT-29 cells at 3 uM treated prior to TNFalpha/cycloheximide stimulation and measured after 20 hrs by cell-Titer Glo luminescent cell viability assay; type: cell-based; conditions: ht-29, 20 h
# Procedure, shortened: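 HT-29 cells pretreated with compound at 3 μM or DMSO, then given TNF-α 20 ng/mL with either cycloheximide 5 μg/mL (TC) or Smac mimetic 10 nM (TS) for 20 h. Viability read by CellTiter-Glo luminescence.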
# HT-29 [5] = test: Anti-necroptotic activity in human HT-29 cells assessed as inhibition of […]/SM-164/Z-VAD-fmk-induced necroptosis measured after 16 hrs by celltiter-glo luminescent cell viability assay; conditions: HT-29, 16 h
# HT-29 [6] = test: Cytoprotection against TNFalpha/cycloheximide/Z-VAD-fmk-induced necroptosis in human HT-29 cells at 3 uM treated prior to TNFalpha/cycloheximide/Z-VAD-fmk stimulation and measured after 12 hrs by cell-Titer Glo luminescent cell viability assay; type: functional, cell-based
# Procedure, shortened: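 HT-29 cells pretreated with compound at 3 μM or DMSO, then given TNF-α 20 ng/mL, cycloheximide 5 μg/mL and z-VAD-fmk 20 μM for 12 h. Viability read by CellTiter-Glo luminescence.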
# [7] = Cmax in Sprague-Dawley rat at 1 mg/kg, iv by LC-tandem mass spectrometry analysis; type: ADME, organism-based; design: dose 1 mg/kg, route intravenous; conditions: in vivo; procedure, shortened: as §2
# [8] = Oral bioavailability in Sprague-Dawley rat at 5 mg/kg by LC-tandem mass spectrometry analysis; type: ADME, organism-based; conditions: in vivo; procedure, shortened: as §2
# [9] = target: Inhibitor of nuclear factor kappa-B kinase subunit alpha (Homo sapiens) (UniProt O15111); test: Inhibition of wild-type human full length IKK-alpha (M1 to E745 residues) expressed in mammalian expression system assessed as enzyme remaining activity at 1000 nM by Kinomescan method relative to control
# Inhibitor of nuclear factor kappa-B kinase subunit alpha (Homo sapiens), sequence (O15111 whole entry, the tested form may be a part): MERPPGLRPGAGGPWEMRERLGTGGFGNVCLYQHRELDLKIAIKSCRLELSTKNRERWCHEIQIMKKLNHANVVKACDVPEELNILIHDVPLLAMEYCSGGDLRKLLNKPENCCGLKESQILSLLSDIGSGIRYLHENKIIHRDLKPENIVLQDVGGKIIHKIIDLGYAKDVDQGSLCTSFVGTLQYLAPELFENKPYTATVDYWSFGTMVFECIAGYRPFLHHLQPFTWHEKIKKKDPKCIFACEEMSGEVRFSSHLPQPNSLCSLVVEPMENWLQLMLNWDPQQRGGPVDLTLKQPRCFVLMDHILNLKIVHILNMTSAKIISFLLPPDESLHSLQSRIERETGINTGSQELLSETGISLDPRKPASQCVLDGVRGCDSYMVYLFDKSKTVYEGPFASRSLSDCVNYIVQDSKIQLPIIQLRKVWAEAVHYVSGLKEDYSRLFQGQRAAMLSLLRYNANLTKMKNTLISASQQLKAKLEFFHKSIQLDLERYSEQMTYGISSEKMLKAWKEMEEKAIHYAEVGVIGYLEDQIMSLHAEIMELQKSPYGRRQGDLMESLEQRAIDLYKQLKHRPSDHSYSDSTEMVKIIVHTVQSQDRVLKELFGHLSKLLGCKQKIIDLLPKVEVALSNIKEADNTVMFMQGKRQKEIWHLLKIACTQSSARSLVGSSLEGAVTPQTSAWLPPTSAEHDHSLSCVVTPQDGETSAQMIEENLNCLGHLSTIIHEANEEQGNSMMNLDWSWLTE
# [10] = AUC (0 to t) in Sprague-Dawley rat at 5 mg/kg, po by LC-tandem mass spectrometry analysis; type: ADME, organism-based; conditions: in vivo; procedure, shortened: as §2
# [11] = target: MAP kinase-activated protein kinase 2 (Homo sapiens) (UniProt P49137); test: Inhibition of wild-type human partial length MAPKAPK2 (V48 to D345 residues) expressed in bacterial expression system assessed as enzyme remaining activity at 1000 nM by Kinomescan method relative to control
# Mus musculus [12] = test: as §1, with “syndrome assessed as increase in body temperature” for “syndrome”, “5 to 50” for “25”, “by electric thermometer” for “relative to control”; type: functional, organism-based
# Procedure, shortened: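 Female C57BL/6 mice, fasted overnight, n=10 per group. Compound given by oral gavage at 5, 25 or 50 mg/kg 2 h before TNF. z-VAD-fmk 180 µg i.p., then 15 min later mTNF-α 400 µg/kg i.v. in endotoxin-free PBS, then a further 70 µg z-VAD-fmk i.p. 1 h later. Body temperature and survival followed, compared with vehicle by one-way ANOVA.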
# [13] = target: Epidermal growth factor receptor (Homo sapiens) (UniProt P00533); test: Inhibition of wild-type human partial length EGFR (R669 to V1011 residues) expressed in bacterial expression system assessed as enzyme remaining activity at 1000 nM by Kinomescan method relative to control
# Epidermal growth factor receptor (Homo sapiens), sequence (P00533 whole entry, the tested form may be a part): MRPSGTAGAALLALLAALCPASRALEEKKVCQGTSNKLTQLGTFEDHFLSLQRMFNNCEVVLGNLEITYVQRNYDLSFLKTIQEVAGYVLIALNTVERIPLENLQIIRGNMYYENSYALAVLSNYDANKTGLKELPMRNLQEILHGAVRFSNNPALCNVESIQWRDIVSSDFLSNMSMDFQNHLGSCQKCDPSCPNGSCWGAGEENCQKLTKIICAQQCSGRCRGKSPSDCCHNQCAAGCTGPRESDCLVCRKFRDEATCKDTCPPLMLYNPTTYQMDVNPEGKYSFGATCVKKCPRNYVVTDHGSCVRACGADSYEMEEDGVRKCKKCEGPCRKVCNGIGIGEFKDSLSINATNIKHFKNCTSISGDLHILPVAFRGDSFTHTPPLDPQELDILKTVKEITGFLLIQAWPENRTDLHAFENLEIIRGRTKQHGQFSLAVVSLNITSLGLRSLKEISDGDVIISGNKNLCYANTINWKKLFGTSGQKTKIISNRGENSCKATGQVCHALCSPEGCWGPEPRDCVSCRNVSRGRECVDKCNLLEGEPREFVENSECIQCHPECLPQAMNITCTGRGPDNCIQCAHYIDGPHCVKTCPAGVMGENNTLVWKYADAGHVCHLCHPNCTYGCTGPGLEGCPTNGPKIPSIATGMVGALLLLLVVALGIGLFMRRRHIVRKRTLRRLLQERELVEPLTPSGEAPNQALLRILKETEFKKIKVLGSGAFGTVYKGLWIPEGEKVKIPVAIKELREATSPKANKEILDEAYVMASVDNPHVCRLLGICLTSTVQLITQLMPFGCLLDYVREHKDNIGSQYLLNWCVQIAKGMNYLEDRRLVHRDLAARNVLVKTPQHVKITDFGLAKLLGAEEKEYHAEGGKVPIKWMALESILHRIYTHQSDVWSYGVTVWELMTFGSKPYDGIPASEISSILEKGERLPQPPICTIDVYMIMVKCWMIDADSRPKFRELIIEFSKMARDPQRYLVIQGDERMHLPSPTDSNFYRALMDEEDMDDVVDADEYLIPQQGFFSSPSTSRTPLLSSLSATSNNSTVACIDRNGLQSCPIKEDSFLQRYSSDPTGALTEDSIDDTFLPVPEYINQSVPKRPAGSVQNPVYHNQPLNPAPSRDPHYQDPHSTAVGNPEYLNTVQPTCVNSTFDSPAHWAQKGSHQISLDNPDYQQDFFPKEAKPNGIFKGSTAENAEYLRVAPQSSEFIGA
# Procedure, shortened: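 KINOMEscan binding competition. […] Incubation was 1 h at room temperature with shaking, then bead wash and elution with 0.5 μM nonbiotinylated ligand for 30 min. Eluted kinase was quantified by qPCR. Compound was diluted from 40× DMSO stocks to 1000 nM final.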
# [14] = target: Mitogen-activated protein kinase 3 (Homo sapiens) (UniProt P27361); test: Inhibition of wild-type human full length ERK1 (M1 to P379 residues) expressed in bacterial expression system assessed as enzyme remaining activity at 1000 nM by Kinomescan method relative to control
# Mitogen-activated protein kinase 3 (Homo sapiens), sequence (P27361 whole entry, the tested form may be a part): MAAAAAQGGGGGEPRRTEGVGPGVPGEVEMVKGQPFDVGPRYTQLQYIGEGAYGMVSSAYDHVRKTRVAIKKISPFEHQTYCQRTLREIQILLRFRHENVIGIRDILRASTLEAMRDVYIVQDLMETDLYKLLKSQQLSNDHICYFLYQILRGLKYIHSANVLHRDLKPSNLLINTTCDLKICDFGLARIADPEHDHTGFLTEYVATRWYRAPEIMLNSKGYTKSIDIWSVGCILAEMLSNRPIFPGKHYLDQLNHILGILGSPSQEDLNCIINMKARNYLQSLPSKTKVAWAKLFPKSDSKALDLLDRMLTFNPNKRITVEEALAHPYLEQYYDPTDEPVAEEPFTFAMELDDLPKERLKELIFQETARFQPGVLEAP
# [15] = target: Mitogen-activated protein kinase 8 (Homo sapiens) (UniProt P45983); test: Inhibition of wild-type human full length JNK1 (M1 to Q384 residues) expressed in mammalian expression system assessed as enzyme remaining activity at 1000 nM by Kinomescan method relative to control
# [16] = target: Proto-oncogene tyrosine-protein kinase Src (Homo sapiens) (UniProt P12931); test: Inhibition of wild-type human partial length SRC (L240 to L536 residues) expressed in bacterial expression system assessed as enzyme remaining activity at 1000 nM by Kinomescan method relative to control
# [17] = target: Cyclin-dependent kinase 3 (Homo sapiens) (UniProt Q00526); test: Inhibition of wild-type human full length CDK3 (M1 to H305 residues) expressed in bacterial expression system assessed as enzyme remaining activity at 1000 nM by Kinomescan method relative to control
# Cyclin-dependent kinase 3 (Homo sapiens), sequence (Q00526 whole entry, looked up, the tested form may be a part): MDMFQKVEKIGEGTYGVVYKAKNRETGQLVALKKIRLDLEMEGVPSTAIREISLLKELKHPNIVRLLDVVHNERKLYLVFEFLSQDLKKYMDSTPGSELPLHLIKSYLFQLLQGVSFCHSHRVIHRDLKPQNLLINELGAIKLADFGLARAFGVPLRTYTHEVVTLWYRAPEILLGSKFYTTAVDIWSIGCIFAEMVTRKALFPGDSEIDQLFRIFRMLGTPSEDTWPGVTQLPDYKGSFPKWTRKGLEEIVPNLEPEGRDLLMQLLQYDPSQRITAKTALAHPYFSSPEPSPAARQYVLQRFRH
# [18] = target: Receptor-interacting serine/threonine-protein kinase 3 (Homo sapiens, UniProt Q9Y572); test: Inhibition of RIPK3 phosphorylation in human HT-29 cells assessed as reduction in TNFalpha/smac mimetic/Z-VAD-fmk-induced necrosome formation at 1 uM treated prior to TNFalpha/smac mimetic/Z-VAD-fmk stimulation and measured after 4 hrs by immunoprecipitation based assay; type: cell-based
# Procedure, shortened: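 HT-29 cells treated with 1 μM compound or DMSO for 4 h, then lysed in M2 buffer. Lysates immunoprecipitated overnight at 4 °C with anti-RIPK1 (1 μg) on protein A/G agarose. Bound proteins boiled off and resolved on 4–20% SDS gels, then immunoblotted.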
# [19] = target: Platelet-derived growth factor receptor alpha (Homo sapiens) (UniProt P16234); test: Inhibition of wild-type human partial length PDGFRA (V575 to D1002 residues) expressed in mammalian expression system assessed as enzyme remaining activity at 1000 nM by Kinomescan method relative to control
# Platelet-derived growth factor receptor alpha (Homo sapiens), sequence (P16234 whole entry, the tested form may be a part): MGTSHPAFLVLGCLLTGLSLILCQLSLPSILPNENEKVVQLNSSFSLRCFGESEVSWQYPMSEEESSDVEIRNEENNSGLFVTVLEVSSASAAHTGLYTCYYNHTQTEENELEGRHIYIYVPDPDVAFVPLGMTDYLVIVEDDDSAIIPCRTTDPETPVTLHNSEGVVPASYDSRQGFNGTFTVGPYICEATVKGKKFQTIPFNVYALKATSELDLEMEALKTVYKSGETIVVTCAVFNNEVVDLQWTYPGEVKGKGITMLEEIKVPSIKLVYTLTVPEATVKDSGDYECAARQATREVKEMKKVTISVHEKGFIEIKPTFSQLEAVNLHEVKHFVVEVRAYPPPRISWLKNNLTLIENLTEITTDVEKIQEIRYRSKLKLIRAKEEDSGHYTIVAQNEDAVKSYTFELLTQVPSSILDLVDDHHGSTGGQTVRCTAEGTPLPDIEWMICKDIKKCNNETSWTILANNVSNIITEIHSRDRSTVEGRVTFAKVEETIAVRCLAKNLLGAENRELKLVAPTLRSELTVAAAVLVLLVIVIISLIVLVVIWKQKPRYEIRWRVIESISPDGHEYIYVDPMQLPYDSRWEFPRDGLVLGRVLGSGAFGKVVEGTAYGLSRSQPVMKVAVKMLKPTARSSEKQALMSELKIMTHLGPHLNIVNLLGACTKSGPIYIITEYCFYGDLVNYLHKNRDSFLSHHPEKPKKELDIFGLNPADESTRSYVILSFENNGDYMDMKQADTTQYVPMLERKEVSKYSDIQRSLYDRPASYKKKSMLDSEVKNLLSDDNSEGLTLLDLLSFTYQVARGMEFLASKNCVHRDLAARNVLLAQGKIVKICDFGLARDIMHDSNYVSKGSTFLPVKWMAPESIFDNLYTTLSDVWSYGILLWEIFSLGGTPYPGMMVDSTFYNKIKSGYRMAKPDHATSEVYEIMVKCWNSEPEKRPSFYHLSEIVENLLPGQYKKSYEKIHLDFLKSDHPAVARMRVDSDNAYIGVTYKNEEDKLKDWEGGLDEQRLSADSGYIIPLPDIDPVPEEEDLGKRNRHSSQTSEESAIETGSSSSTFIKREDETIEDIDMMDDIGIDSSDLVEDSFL
# [20] = target: Vascular endothelial growth factor receptor 2 (Homo sapiens) (UniProt P35968); test: Inhibition of wild-type human partial length VEGFR2 (R787 to P1253 residues) expressed in mammalian expression system assessed as enzyme remaining activity at 1000 nM by Kinomescan method relative to control
# Vascular endothelial growth factor receptor 2 (Homo sapiens), sequence (P35968 whole entry, the tested form may be a part): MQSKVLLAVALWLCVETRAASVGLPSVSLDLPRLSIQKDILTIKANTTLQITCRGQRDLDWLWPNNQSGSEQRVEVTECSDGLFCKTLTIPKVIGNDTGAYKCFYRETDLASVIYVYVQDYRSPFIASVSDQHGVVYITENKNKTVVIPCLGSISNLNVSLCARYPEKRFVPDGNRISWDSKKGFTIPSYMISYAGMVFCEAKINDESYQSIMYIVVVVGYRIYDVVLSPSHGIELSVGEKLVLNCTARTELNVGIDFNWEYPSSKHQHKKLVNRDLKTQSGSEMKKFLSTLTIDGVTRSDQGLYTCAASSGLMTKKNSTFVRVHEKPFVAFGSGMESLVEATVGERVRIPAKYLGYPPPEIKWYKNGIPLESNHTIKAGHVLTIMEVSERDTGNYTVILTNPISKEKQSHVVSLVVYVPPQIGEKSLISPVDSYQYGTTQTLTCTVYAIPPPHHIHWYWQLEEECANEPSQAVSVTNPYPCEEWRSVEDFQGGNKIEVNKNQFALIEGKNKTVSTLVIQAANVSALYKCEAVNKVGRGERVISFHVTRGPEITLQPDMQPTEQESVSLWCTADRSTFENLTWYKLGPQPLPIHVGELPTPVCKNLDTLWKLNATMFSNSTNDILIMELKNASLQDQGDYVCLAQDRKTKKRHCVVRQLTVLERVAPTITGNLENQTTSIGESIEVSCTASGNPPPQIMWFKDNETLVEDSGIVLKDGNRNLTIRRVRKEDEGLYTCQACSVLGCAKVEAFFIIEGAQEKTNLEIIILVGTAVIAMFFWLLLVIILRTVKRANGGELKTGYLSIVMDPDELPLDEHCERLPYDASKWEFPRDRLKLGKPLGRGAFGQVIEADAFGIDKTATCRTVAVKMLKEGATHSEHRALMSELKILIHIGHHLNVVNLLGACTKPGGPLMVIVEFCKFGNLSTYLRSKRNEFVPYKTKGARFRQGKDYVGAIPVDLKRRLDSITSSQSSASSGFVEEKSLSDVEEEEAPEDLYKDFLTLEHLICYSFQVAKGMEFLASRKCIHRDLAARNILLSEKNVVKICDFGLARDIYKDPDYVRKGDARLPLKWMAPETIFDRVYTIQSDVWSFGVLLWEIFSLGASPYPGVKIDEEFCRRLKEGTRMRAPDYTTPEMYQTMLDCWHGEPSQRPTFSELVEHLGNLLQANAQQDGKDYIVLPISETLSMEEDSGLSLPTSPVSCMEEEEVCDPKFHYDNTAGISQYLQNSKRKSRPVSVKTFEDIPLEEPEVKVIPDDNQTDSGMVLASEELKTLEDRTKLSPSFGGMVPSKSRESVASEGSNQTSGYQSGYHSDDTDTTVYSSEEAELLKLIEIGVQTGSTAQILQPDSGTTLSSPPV
structure (smiles),measurement,setting,value
O=C(Nc1cccc(Br)c1)Nc1cc(Oc2ccc3nc(NC(=O)C4CC4)sc3c2)ccc1F,Activity,[1],Non-Toxic
same,Activity,Mus musculus [2],100%
same,clearance,[3],2.6 mL/min/kg
same,Activity,HT-29 [4],Non-Toxic
same,EC50,HT-29 [5],440 nM
same,Activity,HT-29 [6],Active
same,Cmax,[7],4600 ng/mL
same,bioavailability,[8],25.2%
same,Activity,[9],100%
same,AUC(0-t),[10],7010 ng·h/mL
same,Activity,[11],100%
same,Activity,Mus musculus [12],Active
same,Activity,[13],33%
same,Activity,[14],100%
same,Activity,[15],79%
same,Activity,[16],0%
same,Activity,[17],96%
same,inhibition,[18],Active
same,Activity,[19],5.3%
same,Activity,[20],2.8%
